Data from ChEMBL document CHEMBL1926538, “3,5-Disubstituted-thiazolidine-2,4-dione analogs as anticancer agents: design, synthesis and biological characterization” (Eur J Med Chem, 2012).
Calls of active or inactive are those of the source. No cut-off for these calls is given here.

Legend:
U-937 [1] = test: Induction of apoptosis in human U937 cells assessed as necrotic cells at 3 uM after 3 hrs by annexinV-propidium iodide staining-based flow cytometric analysis (reference value: 2.3%); format: functional
[2] = molecular target: Insulin-like growth factor 1 receptor (Homo sapiens) (UniProt P08069); test: Inhibition of IGF1R at 10 uM
U-937 [3] = test: Growth inhibition of human U937 cells after 72 hrs by MTS assay in presence of 320 uM AMPK activator AICA; format: functional, cell-based
How it was run: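 U937 cells exposed 72 h, with or without AICA 320 µM, then MTS added. Absorbance read at 490 nm, expressed as percentage of untreated controls. Data are mean percentage viability, n = 6, error bars SEM.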

[4] = Induction of apoptosis in human M12 cells assessed as early apoptotic cells at 20 uM after 24 hrs by annexinV-propidium iodide staining-based flow cytometric analysis (reference value: 13.6%); format: functional
DU-145 [5] = test: Induction of apoptosis in human DU145 cells assessed as late apoptotic cells at 20 uM after 24 hrs by annexinV-propidium iodide staining-based flow cytometric analysis (reference value: 5.1%); format: functional
[6] = molecular target: RAF proto-oncogene serine/threonine-protein kinase (Homo sapiens) (UniProt P04049); test: Inhibition of raf-mediated ERK phosphorylation in human U937 cells at 3 uM after 1 hr by Western blot analysis; format: cell-based; conditions: U-937
How it was run: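 Cells in RPMI 1640 with 10% heat-inactivated FBS, 37 °C, 5% CO2; treated in growing medium (DU145 24 h; U937 1 h at 5 × 10⁵/mL). Lysed by sonication in SDS sample buffer with protease inhibitors plus 1 mM orthovanadate and pyrophosphate, boiled 5 min. Blots blocked in 5% milk, primary antibodies 1:1000 overnight at 4 °C, HRP secondary 1:2000, chemiluminescence; α-tubulin loading control.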

U-937 [7] = test: Induction of apoptosis in human U937 cells assessed as early apoptotic cells at 3 uM after 18 hrs by annexinV-propidium iodide staining-based flow cytometric analysis (reference value: 4.3%); format: functional
[8] = molecular target: MAP kinase-activated protein kinase 5 (Homo sapiens) (UniProt Q8IW41); test: Inhibition of PRAK at 10 uM
[9] = molecular target: c-Jun N-terminal kinase, JNK (Homo sapiens) (UniProt P45983+P53779+P45984); test: Inhibition JNK phosphorylation in human U937 cells at 1 to 10 uM after 1 hr by Western blot analysis; format: cell-based; conditions: U-937
How it was run: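 U937 cells at 5 × 10^5/mL were exposed to compound for 1 h, then sonicated in SDS/DTT sample buffer with protease inhibitors plus 1 mM orthovanadate and pyrophosphate, and boiled 5 min. Blots were blocked in 5% milk, probed with primary antibody overnight at 4 °C and 1:2000 HRP secondary, and read by chemiluminescence. α-Tubulin reprobe served as loading control. Blots shown represent one of three experiments.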

[10] = molecular target: Tyrosine-protein kinase Lck (Homo sapiens) (UniProt P06239); test: Inhibition of LCK at 10 uM
[11] = molecular target: Tyrosine-protein kinase BTK (Homo sapiens) (UniProt Q06187); test: Inhibition of BTK at 10 uM
U-937 [12] = test: Cell cycle arrest in human U937 cells assessed as accumulation at S-phase after 24 hrs by propidium iodide staining-based flow cytometric analysis; format: functional
How it was run: (§1)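 Cells cultured in RPMI 1640 with 10% FBS and treated 24 h at the indicated concentrations. Stained with propidium iodide for 4 h at 4 °C in the dark. Flow cytometry gave the percentage of cells in G₀/G₁, S, G₂/M and sub-G₁ phases.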

DU-145 [13] = test: Growth inhibition of human DU145 cells after 24 hrs by MTS assay; format: functional, cell-based
How it was run: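 Cells in RPMI 1640 with 10% heat-inactivated FBS, seeded 2 × 10⁴ cells/well and exposed 24 h. MTS reagent added, then 1 h further incubation at 37 °C, 5% CO₂. Formazan absorbance read at 490 nm. Viability expressed as percentage of untreated controls.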

[14] = molecular target: Tyrosine-protein kinase ABL1 (Homo sapiens) (UniProt P00519); test: Inhibition of ABL at 10 uM
[15] = molecular target: 3-phosphoinositide-dependent protein kinase 1 (Homo sapiens) (UniProt O15530); test: Inhibition of PDK1 at 10 uM
[16] = molecular target: Serine/threonine-protein kinase Chk1 (Homo sapiens) (UniProt O14757); test: Inhibition of CHK1 at 10 uM
[17] = molecular target: Hepatocyte growth factor receptor (Homo sapiens) (UniProt P08581); test: Inhibition of MET at 10 uM
U-937 [18] = test: Induction of apoptosis in human U937 cells assessed as early apoptotic cells at 10 uM after 6 hrs by annexinV-propidium iodide staining-based flow cytometric analysis (reference value: 4.6%); format: functional
U-937 [19] = test: Induction of apoptosis in human U937 cells assessed as late apoptotic cells at 3 uM after 3 hrs by annexinV-propidium iodide staining-based flow cytometric analysis (reference value: 8.6%); format: functional
U-937 [20] = test: Induction of apoptosis in human U937 cells assessed as late apoptotic cells at 10 uM after 3 hrs by annexinV-propidium iodide staining-based flow cytometric analysis (reference value: 8.6%); format: functional
U-937 [21] = test: Antiproliferative activity in human U937 cells assessed as inhibition of DNA synthesis at 10 to 30 uM after 24 hr by [3H]thymidine incorporation assay; format: functional, cell-based
How it was run: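 U937 cells, 2 × 10⁴/well, incubated with compound at various concentrations for 1 h or 24 h in presence of 1 µCi [³H]-thymidine. Cells harvested and counted by liquid scintillation. Incorporation expressed as % inhibition versus control. Significance by one-way ANOVA.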

U-937 [22] = test: Induction of apoptosis in human U937 cells assessed as late apoptotic cells at 3 uM after 18 hrs by annexinV-propidium iodide staining-based flow cytometric analysis (reference value: 7.8%); format: functional
[23] = molecular target: Cyclin-dependent kinase 2 (Homo sapiens) (UniProt P24941); test: Inhibition of CDK2 at 10 uM
[24] = molecular target: MAP kinase-activated protein kinase 2 (Homo sapiens) (UniProt P49137); test: Inhibition of MAPKAPK2 at 10 uM
U-937 [25] = test: Induction of apoptosis in human U937 cells assessed as early apoptotic cells at 10 uM after 18 hrs by annexinV-propidium iodide staining-based flow cytometric analysis (reference value: 4.3%); format: functional
[26] = molecular target: Serine/threonine-protein kinase MARK1 (Homo sapiens) (UniProt Q9P0L2); test: Inhibition of MARK1 at 10 uM
U-937 [27] = test: Cell cycle arrest in human U937 cells assessed as decrease in G2/M-phase population at 10 uM after 24 hrs by propidium iodide staining-based flow cytometric analysis; format: functional; how it was run: as §1
[28] = Inhibition of PKGa at 10 uM
U-937 [29] = test: Induction of apoptosis in human U937 cells assessed as early apoptotic cells at 10 uM after 3 hrs by annexinV-propidium iodide staining-based flow cytometric analysis (reference value: 2.8%); format: functional
U-937 [30] = test: Induction of apoptosis in human U937 cells assessed as viable cells at 10 uM after 6 hrs by annexinV-propidium iodide staining-based flow cytometric analysis (reference value: 80.3%); format: functional; conditions: U-937, 6 h, read-out: Activity

MAP kinase-activated protein kinase 2 (Homo sapiens), sequence (P49137 whole entry, looked up): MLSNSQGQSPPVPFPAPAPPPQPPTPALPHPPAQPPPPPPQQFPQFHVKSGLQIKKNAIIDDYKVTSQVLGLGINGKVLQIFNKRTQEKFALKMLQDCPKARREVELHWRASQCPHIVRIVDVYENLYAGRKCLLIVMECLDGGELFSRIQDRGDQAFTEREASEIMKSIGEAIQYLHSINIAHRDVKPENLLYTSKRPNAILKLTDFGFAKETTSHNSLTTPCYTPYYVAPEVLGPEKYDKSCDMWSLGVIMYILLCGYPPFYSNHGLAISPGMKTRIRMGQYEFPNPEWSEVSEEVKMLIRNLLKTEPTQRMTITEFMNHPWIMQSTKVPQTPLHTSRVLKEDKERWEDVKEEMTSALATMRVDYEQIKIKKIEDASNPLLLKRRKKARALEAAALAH
Tyrosine-protein kinase BTK (Homo sapiens), sequence (Q06187 whole entry): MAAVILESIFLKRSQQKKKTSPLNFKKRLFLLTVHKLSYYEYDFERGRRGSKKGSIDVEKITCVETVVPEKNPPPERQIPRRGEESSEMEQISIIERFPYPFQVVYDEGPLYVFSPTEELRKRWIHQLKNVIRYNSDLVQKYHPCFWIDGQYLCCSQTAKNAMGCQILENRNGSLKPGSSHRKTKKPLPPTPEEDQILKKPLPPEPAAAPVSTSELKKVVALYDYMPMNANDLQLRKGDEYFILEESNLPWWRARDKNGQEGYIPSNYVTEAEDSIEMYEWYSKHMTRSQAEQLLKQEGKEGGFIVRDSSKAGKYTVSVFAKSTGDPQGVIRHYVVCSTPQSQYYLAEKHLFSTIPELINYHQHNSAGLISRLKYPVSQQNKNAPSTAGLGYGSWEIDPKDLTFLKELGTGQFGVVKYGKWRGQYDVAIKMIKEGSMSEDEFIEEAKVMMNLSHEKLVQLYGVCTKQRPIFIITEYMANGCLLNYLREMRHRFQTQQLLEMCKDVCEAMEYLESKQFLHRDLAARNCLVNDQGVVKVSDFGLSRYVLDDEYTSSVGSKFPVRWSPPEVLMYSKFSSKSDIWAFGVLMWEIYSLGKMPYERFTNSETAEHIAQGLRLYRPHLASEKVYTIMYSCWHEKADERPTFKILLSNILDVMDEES
Serine/threonine-protein kinase MARK1 (Homo sapiens), sequence (Q9P0L2 whole entry, looked up): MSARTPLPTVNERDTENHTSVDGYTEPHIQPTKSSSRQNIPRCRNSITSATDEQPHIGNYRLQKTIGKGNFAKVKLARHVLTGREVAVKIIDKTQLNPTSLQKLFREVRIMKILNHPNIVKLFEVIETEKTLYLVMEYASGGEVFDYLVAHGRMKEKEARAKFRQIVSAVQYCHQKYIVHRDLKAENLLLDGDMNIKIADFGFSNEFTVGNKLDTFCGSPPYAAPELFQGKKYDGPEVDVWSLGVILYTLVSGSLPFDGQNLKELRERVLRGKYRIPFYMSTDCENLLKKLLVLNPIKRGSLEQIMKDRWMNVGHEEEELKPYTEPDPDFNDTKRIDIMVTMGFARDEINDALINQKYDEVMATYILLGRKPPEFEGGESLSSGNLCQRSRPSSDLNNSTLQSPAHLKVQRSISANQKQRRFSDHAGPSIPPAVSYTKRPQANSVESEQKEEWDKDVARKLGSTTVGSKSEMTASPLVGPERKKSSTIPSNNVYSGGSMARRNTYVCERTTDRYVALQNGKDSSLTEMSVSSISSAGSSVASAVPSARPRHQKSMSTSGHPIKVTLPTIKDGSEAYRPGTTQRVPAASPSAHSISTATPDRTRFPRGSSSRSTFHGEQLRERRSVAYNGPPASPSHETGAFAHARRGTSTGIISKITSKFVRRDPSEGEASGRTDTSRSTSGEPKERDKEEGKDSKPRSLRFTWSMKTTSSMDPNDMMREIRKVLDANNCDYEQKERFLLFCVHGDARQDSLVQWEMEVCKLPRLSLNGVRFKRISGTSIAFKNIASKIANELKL
MAP kinase-activated protein kinase 5 (Homo sapiens), sequence (Q8IW41 whole entry): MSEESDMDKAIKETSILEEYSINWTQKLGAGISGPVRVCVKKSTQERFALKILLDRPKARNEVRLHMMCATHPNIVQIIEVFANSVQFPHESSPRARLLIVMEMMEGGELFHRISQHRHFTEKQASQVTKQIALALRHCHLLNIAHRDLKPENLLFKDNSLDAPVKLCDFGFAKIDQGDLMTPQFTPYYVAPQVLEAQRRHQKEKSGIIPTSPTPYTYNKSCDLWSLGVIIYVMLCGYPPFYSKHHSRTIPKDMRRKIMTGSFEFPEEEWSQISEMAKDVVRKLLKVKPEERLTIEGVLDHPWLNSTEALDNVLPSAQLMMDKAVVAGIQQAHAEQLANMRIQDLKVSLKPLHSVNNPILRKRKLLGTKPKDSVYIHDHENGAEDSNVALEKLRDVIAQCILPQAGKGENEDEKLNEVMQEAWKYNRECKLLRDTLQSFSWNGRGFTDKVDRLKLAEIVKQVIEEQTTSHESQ
Tyrosine-protein kinase Lck (Homo sapiens), sequence (P06239 2-509 limits assumed): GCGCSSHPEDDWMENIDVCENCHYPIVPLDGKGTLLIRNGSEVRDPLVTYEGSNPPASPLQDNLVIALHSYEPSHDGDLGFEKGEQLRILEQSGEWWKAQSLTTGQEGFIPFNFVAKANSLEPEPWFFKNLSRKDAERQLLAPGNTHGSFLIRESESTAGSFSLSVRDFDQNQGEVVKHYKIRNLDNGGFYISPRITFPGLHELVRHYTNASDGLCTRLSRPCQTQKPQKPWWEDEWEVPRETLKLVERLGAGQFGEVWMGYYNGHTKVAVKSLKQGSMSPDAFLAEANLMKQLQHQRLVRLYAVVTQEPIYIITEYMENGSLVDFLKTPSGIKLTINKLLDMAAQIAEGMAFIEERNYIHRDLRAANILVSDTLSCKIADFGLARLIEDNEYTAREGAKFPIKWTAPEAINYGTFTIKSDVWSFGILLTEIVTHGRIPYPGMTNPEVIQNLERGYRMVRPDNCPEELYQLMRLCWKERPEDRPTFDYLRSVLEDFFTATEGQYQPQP
3-phosphoinositide-dependent protein kinase 1 (Homo sapiens), sequence (O15530 whole entry, looked up): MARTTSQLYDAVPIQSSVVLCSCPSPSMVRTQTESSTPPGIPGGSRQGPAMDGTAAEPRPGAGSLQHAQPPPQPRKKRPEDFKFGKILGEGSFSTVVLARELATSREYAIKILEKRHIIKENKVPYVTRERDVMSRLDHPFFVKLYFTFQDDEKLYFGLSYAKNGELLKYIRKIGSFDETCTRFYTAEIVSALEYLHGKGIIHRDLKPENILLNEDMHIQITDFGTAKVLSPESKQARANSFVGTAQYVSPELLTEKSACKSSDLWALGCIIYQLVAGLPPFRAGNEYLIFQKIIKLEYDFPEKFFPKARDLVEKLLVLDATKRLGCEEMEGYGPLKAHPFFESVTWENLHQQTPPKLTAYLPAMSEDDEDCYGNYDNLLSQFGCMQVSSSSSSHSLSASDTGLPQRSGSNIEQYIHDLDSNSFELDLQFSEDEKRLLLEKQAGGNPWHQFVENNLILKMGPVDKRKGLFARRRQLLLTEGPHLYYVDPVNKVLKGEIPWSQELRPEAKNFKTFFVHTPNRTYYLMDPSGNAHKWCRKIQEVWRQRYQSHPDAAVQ
RAF proto-oncogene serine/threonine-protein kinase (Homo sapiens), sequence (P04049 whole entry): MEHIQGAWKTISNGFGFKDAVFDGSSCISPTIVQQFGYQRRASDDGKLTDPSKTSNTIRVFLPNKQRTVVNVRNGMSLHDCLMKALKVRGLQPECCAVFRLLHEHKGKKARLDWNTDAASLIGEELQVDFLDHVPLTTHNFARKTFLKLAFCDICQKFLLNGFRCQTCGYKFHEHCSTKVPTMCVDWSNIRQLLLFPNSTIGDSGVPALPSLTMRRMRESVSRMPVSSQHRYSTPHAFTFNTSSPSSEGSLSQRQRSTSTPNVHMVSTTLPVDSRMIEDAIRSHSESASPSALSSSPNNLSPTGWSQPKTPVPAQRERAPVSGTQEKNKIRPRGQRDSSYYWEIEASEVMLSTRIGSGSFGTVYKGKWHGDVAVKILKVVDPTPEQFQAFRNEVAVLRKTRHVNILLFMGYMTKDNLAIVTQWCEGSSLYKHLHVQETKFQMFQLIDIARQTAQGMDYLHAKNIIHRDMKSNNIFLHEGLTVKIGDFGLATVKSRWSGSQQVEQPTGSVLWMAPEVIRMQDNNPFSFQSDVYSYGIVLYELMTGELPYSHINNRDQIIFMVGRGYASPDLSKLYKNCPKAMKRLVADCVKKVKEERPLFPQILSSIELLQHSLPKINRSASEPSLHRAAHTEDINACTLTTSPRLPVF
Serine/threonine-protein kinase Chk1 (Homo sapiens), sequence (O14757 whole entry): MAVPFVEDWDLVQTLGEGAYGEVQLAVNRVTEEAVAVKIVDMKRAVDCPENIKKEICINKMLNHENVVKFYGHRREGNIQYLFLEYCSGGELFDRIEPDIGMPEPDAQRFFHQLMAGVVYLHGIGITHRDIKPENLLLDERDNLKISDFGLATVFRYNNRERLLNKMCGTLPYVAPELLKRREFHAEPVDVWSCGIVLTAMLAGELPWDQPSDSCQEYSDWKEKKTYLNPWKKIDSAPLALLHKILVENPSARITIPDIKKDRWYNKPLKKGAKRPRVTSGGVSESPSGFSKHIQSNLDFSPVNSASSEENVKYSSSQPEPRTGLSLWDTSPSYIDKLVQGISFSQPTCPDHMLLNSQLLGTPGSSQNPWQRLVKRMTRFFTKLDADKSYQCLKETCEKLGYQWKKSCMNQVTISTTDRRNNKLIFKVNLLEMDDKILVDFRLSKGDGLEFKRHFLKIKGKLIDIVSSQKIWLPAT

inhibition [2]: -5%
inhibition [6]: Active
inhibition [8]: 4%
inhibition [9]: inactive
inhibition [10]: 4%
inhibition [11]: 12%
inhibition [14]: 6%
inhibition [15]: -2%
inhibition [16]: 11%
inhibition [17]: -1%
inhibition [23]: -2%
inhibition [24]: 3%
inhibition [26]: 0%
inhibition [28]: -2%
Compound: NCCN1C(=O)S/C(=C\CCC2CCCCC2)C1=O
Activity (U-937 [1]): 1.9%
growth inhibition (GI) (U-937 [3]): Active
Activity [4]: 29.2%
Activity (DU-145 [5]): 23%
Activity (U-937 [7]): 3.5%
Activity (U-937 [12]): Dose-dependent effect
growth inhibition (GI) (DU-145 [13]): Active
Activity (U-937 [18]): 14.2%
Activity (U-937 [19]): 7.7%
Activity (U-937 [20]): 11%
Activity (U-937 [21]): Active
Activity (U-937 [22]): 5.7%
Activity (U-937 [25]): 15%
Activity (U-937 [27]): Active
Activity (U-937 [29]): 23.8%
viability at 10 µM (U-937 [30]): 40.2%
